Columns and labels:
Assay type in all cases: functional, cell-based; call rule not given here
P2Y purinoceptor 1 [1] = target: P2Y purinoceptor 1 (Rattus norvegicus, UniProt P49651); experiment: Activity against rat P2Y1-GFP transfected in HEK293 cells by intracellular calcium increase
Method in brief: (§1)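 HEK 293 cells stably expressing rat P2Y1-GFP or P2Y2-GFP (C-terminal GFP), transfected with DOTAP and selected with 1 mg/mL G418. Grown in DMEM/Ham's F12 with 10% FCS on PLL coverslips and measured after 3 days. Loaded with 2 µM Fura-2/AM for 30 min, then superfused with NaHBS at 37 °C with agonist for 1 min. Single-cell 340/380 nm ratio; mean ± SD, ≥50 cells.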

P2Y purinoceptor 2 = P2Y purinoceptor 2 (Rattus norvegicus, UniProt P41232); experiment: Activity against rat P2Y2-GFP transfected in HEK293 cells by intracellular calcium increase; method in brief: as §1
P2Y purinoceptor 1 [2] = target: P2Y purinoceptor 1 (Homo sapiens, UniProt P47900); experiment: Activity against human P2Y1-GFP expressed in 1321N1 cells by intracellular calcium increase
Method in brief: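 hP2Y1-GFP (C-terminal tag) stably transfected into 1321N1 cells, which lack endogenous P2Y receptors; selected with 1 mg/mL G418. Cells grown in DMEM with 5% FCS under 10% CO2 at 37 °C on PLL-coated coverslips. Loaded with 2 µM Fura-2/AM for 30 min in NaHBS pH 7.4, then superfused at 37 °C with agonist for 1 min. Read-out is single-cell 340/380 nm fluorescence ratio; mean ± SD from ≥50 cells.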

Sequence of P2Y purinoceptor 2 (P41232 whole entry): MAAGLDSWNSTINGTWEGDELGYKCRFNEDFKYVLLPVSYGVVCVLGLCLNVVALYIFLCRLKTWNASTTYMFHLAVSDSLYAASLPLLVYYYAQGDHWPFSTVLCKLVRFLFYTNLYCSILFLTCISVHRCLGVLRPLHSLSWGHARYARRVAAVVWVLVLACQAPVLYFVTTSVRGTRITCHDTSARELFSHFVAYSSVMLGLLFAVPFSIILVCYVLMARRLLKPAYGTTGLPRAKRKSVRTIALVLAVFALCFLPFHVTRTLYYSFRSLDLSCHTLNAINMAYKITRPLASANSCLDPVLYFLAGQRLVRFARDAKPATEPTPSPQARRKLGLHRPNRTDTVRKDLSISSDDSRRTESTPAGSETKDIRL
Sequence of P2Y purinoceptor 1 (Rattus norvegicus, UniProt P49651) (P49651 whole entry, the tested form may be a part): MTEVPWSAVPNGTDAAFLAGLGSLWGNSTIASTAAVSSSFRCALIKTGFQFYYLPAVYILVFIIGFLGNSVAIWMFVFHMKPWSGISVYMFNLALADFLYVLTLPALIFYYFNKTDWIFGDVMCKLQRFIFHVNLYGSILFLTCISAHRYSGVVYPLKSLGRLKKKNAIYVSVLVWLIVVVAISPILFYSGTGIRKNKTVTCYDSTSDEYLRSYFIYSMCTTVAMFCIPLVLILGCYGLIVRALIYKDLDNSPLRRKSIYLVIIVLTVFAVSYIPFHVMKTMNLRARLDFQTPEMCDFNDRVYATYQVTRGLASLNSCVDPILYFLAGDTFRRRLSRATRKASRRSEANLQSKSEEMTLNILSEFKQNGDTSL
Sequence of P2Y purinoceptor 1 (Homo sapiens, UniProt P47900) (P47900 whole entry, the tested form may be a part): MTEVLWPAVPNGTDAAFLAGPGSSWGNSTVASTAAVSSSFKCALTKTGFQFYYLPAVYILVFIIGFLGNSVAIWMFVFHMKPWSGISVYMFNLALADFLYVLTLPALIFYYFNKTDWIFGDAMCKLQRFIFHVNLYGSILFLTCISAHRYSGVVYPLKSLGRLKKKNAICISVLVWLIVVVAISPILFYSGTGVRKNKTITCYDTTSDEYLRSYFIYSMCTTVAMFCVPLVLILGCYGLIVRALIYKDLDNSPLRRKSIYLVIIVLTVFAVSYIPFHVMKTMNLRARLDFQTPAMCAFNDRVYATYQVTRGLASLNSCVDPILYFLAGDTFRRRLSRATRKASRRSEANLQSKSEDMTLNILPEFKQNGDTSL

| Compound | EC50 (P2Y purinoceptor 1 [1]) | further results |
| --- | --- | --- |
| BP(=O)(OP(=O)(O)OC[C@H]1O[C@@H](n2cnc3c(N)ncnc32)[C@H](O)[C@@H]1O)OP(=O)(O)OC[C@H]1O[C@@H](n2cnc3c(N)ncnc32)[C@H](O)[C@@H]1O.CCCCN(CCCC)CCCC.CCCCN(CCCC)CCCC.CCCCN(CCCC)CCCC | 900 nM |  |
| Nc1ncnc2c1ncn2[C@@H]1O[C@H](COP(=O)(O)OP(=O)(O)OP(=O)(O)OP(=O)(O)OP(=O)(O)OC[C@H]2O[C@@H](n3cnc4c(N)ncnc43)[C@H](O)[C@@H]2O)[C@@H](O)[C@H]1O | ≥ 5000 nM |  |
| CSc1nc(N)c2ncn([C@@H]3O[C@H](COP(=O)(O)OP(=O)(O)O)[C@@H](O)[C@H]3O)c2n1 | 100 nM |  |
| O=c1ccn([C@@H]2O[C@H](COP(=O)(O)OP(=O)(O)OP(=O)(O)O)[C@@H](O)[C@H]2O)c(=O)[nH]1 [URIDINE TRIPHOSPHATE] |  | EC50 (P2Y purinoceptor 2; read-out: EC50): 130 nM |
| BP(=O)(OP(=O)(O)OP(=O)(O)OC[C@H]1O[C@@H](n2ccc(=O)[nH]c2=O)[C@H](O)[C@@H]1O)OP(=O)(O)OP(=O)(O)OC[C@H]1O[C@@H](n2ccc(=O)[nH]c2=O)[C@H](O)[C@@H]1O.CCCCN(CCCC)CCCC.CCCCN(CCCC)CCCC.CCCCN(CCCC)CCCC.CCCCN(CCCC)CCCC.CCCCN(CCCC)CCCC |  | EC50 (P2Y purinoceptor 1 [2]): 800 nM; EC50 (P2Y purinoceptor 2; read-out: EC50): > 7000 nM |
| Nc1ncnc2c1ncn2[C@@H]1O[C@H](COP(=O)(O)OP(=O)(O)OP(=O)(O)OC[C@H]2O[C@@H](n3cnc4c(N)ncnc43)[C@H](O)[C@@H]2O)[C@@H](O)[C@H]1O | 60 nM |  |
| BP(=O)(OP(=O)(O)OP(=O)(O)OC[C@H]1O[C@@H](n2cnc3c(N)ncnc32)[C@H](O)[C@@H]1O)OP(=O)(O)OP(=O)(O)OC[C@H]1O[C@@H](n2cnc3c(N)ncnc32)[C@H](O)[C@@H]1O.CCCCN(CCCC)CCCC.CCCCN(CCCC)CCCC.CCCCN(CCCC)CCCC.CCCCN(CCCC)CCCC.CCCCN(CCCC)CCCC | 63 nM |  |
| BP(=O)(OP(=O)(O)OC[C@H]1O[C@@H](n2ccc(=O)[nH]c2=O)[C@H](O)[C@@H]1O)OP(=O)(O)OC[C@H]1O[C@@H](n2ccc(=O)[nH]c2=O)[C@H](O)[C@@H]1O.CCCCN(CCCC)CCCC.CCCCN(CCCC)CCCC.CCCCN(CCCC)CCCC |  | EC50 (P2Y purinoceptor 1 [2]): 800 nM; EC50 (P2Y purinoceptor 2; hek293): Not Active |
